Reference: ChEMBL document CHEMBL1781906, “New quinolin-4-yl-1,2,3-triazoles carrying amides, sulphonamides and amidopiperazines as potential antitubercular agents” (2011)
In brackets after ≈: the same amount, converted by molar mass.

Key:
Format in all cases: functional
[1] = test system: Mycobacterium tuberculosis; assay: Antimycobacterial activity against Mycobacterium tuberculosis H37Rv ATCC 27294 after 7 days by resazurin method; conditions: H37Rv ATCC 27294, 168 h
Summary of the method: (§1)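 H37Rv was grown in Middlebrook 7H9 broth with 10% OADC, diluted to McFarland 2 in the same medium, and added to fresh medium in 96-well plates with compound. Compounds were tested at 1, 10 and 100. The dye turned pink in controls after […] at 37 °C.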

[2] = test system: Mycolicibacterium smegmatis; assay: Antimycobacterial activity against Mycobacterium smegmatis ATCC 19420 after 7 days by resazurin method; conditions: ATCC 19420, 168 h
Summary of the method: (§2)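 MIC was determined by resazurin microplate assay. Resazurin turns from blue to pink when reduced by viable cells, and wells with no colour change were scored as inhibited. Isoniazid and rifampicin were reference drugs.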

[3] = test system: Mycolicibacterium fortuitum; assay: Antimycobacterial activity against Mycobacterium fortuitum ATCC 19542 after 7 days by resazurin method; conditions: ATCC 19542, 168 h; summary of the method: as §2
[4] = test system: Mycobacterium tuberculosis; assay: Antimycobacterial activity against Mycobacterium tuberculosis H37Rv ATCC 27294 assessed as inhibition of bacterial growth at 1 to 100 ug/ml after 7 days by resazurin method; summary of the method: as §1
Staphylococcus aureus = assay: Antibacterial activity against Staphylococcus aureus ATCC 25923 after 18 to 24 hrs by serial plate dilution method
Streptococcus pyogenes = assay: Antibacterial activity against Streptococcus pyogenes after 18 to 24 hrs by serial plate dilution method
Pseudomonas aeruginosa = assay: Antibacterial activity against Pseudomonas aeruginosa ATCC 27853 after 18 to 24 hrs by […]
Klebsiella pneumoniae = assay: Antibacterial activity against Klebsiella pneumoniae after 18 to 24 hrs by […]
Escherichia coli = assay: Antibacterial activity against Escherichia coli ATCC 25922 after 18 to 24 hrs by […]

CO[C@H]1/C=C/O[C@@]2(C)Oc3c(C)c(O)c4c(O)c(c(/C=N/N5CCN(C)CC5)c(O)c4c3C2=O)NC(=O)/C(C)=C\C=C\[C@H](C)[C@H](O)[C@@H](C)[C@@H](O)[C@@H](C)[C@H](OC(C)=O)[C@@H]1C [RIFAMPIN] gave an MIC [1] of 0.5 µg/mL (≈ 0.608 µM), an MIC [2] of 1.5 µg/mL (≈ 1.82 µM) and an MIC [3] of 1.5 µg/mL (≈ 1.82 µM). For the same molecule, the “inhibition (INH)” value [4] was 95%.
Molecule COc1ccc2nc(C)cc(-n3cc(CNC(=O)c4ccc(C)cc4)nn3)c2c1 has an MIC (Staphylococcus aureus) of 1.6 µg/mL (≈ 4.13 µM), an MIC (Streptococcus pyogenes) of 0.8 µg/mL (≈ 2.06 µM) and an MIC (Pseudomonas aeruginosa) of 6.25 µg/mL (≈ 16.1 µM). The MIC (Klebsiella pneumoniae) was 3.12 µg/mL (≈ 8.05 µM), the MIC (Escherichia coli) was 3.12 µg/mL (≈ 8.05 µM) and the MIC [1] was 100 µg/mL (≈ 258 µM). The MIC [2] was 100 µg/mL (≈ 258 µM) and the MIC [3] was 100 µg/mL (≈ 258 µM).
With COc1ccc2nc(C)cc(-n3cc(CN4CCN(C(=O)c5ccc(C)cc5)CC4)nn3)c2c1 the MIC (Staphylococcus aureus) was 6.25 µg/mL (≈ 13.7 µM), the MIC (Streptococcus pyogenes) was 6.25 µg/mL (≈ 13.7 µM) and the MIC (Pseudomonas aeruginosa) was 12.5 µg/mL (≈ 27.4 µM). It also gave an MIC (Klebsiella pneumoniae) of 12.5 µg/mL (≈ 27.4 µM), an MIC (Escherichia coli) of 6.25 µg/mL (≈ 13.7 µM) and an MIC [1] of 100 µg/mL (≈ 219 µM). It also gave an MIC [2] of 100 µg/mL (≈ 219 µM) and an MIC [3] of 100 µg/mL (≈ 219 µM).
With COc1ccc(C(=O)N2CCN(Cc3cn(-c4cc(C)nc5ccc(OC)cc45)nn3)CC2)cc1 the MIC (Staphylococcus aureus) was 0.8 µg/mL (≈ 1.69 µM), the MIC (Streptococcus pyogenes) was 1.6 µg/mL (≈ 3.39 µM) and the MIC (Pseudomonas aeruginosa) was 3.12 µg/mL (≈ 6.6 µM). For the same molecule, the MIC (Klebsiella pneumoniae) was 1.6 µg/mL (≈ 3.39 µM), the MIC (Escherichia coli) was 0.4 µg/mL (≈ 0.846 µM) and the MIC [1] was 0.625 µg/mL (≈ 1.32 µM). The MIC [2] was 5 µg/mL (≈ 10.6 µM), the MIC [3] was 10 µg/mL (≈ 21.2 µM) and the “inhibition (INH)” value [4] was 90%.
COc1ccc2nc(C)cc(-n3cc(CNS(=O)(=O)c4ccccc4)nn3)c2c1 showed an MIC (Staphylococcus aureus) of 12.5 µg/mL (≈ 30.5 µM), an MIC (Streptococcus pyogenes) of 6.25 µg/mL (≈ 15.3 µM) and an MIC (Pseudomonas aeruginosa) of 6.25 µg/mL (≈ 15.3 µM). The MIC (Klebsiella pneumoniae) was 6.25 µg/mL (≈ 15.3 µM), the MIC (Escherichia coli) was 6.25 µg/mL (≈ 15.3 µM) and the MIC [1] was 100 µg/mL (≈ 244 µM). For the same molecule, the MIC [2] was 100 µg/mL (≈ 244 µM) and the MIC [3] was 100 µg/mL (≈ 244 µM).
For COc1ccc2nc(C)cc(-n3cc(CN4CCN(C(=O)C5CC5)CC4)nn3)c2c1, the MIC (Staphylococcus aureus) was 0.8 µg/mL (≈ 1.97 µM), the MIC (Streptococcus pyogenes) was 0.4 µg/mL (≈ 0.984 µM) and the MIC (Pseudomonas aeruginosa) was 0.4 µg/mL (≈ 0.984 µM). It also gave an MIC (Klebsiella pneumoniae) of 0.2 µg/mL (≈ 0.492 µM), an MIC (Escherichia coli) of 0.4 µg/mL (≈ 0.984 µM) and an MIC [1] of 5 µg/mL (≈ 12.3 µM). The MIC [2] was 100 µg/mL (≈ 246 µM), the MIC [3] was 100 µg/mL (≈ 246 µM) and the “inhibition (INH)” value [4] was 90%.
NNC(=O)c1ccncc1 [ISONIAZID] showed an MIC [1] of 0.7 µg/mL (≈ 5.1 µM), an MIC [2] of 50 µg/mL (≈ 365 µM) and an MIC [3] of 12.5 µg/mL (≈ 91.1 µM). For the same molecule, the “inhibition (INH)” value [4] was 95%.
COc1ccc2nc(C)cc(-n3cc(CNC(=O)c4ccccc4Cl)nn3)c2c1 gave an MIC (Staphylococcus aureus) of 1.6 µg/mL (≈ 3.92 µM), an MIC (Streptococcus pyogenes) of 3.12 µg/mL (≈ 7.65 µM) and an MIC (Pseudomonas aeruginosa) of 6.25 µg/mL (≈ 15.3 µM). For the same molecule, the MIC (Klebsiella pneumoniae) was 3.12 µg/mL (≈ 7.65 µM), the MIC (Escherichia coli) was 3.12 µg/mL (≈ 7.65 µM) and the MIC [1] was 10 µg/mL (≈ 24.5 µM). The MIC [2] was 100 µg/mL (≈ 245 µM), the MIC [3] was 100 µg/mL (≈ 245 µM) and the “inhibition (INH)” value [4] was 80%.
In the case of COc1ccc2nc(C)cc(-n3cc(CN4CCN(C(=O)c5ccccc5Cl)CC4)nn3)c2c1, the MIC (Staphylococcus aureus) is reported as 3.12 µg/mL (≈ 6.54 µM), the MIC (Streptococcus pyogenes) is reported as 3.12 µg/mL (≈ 6.54 µM) and the MIC (Pseudomonas aeruginosa) is reported as 3.12 µg/mL (≈ 6.54 µM). The MIC (Klebsiella pneumoniae) was 3.12 µg/mL (≈ 6.54 µM), the MIC (Escherichia coli) was 6.25 µg/mL (≈ 13.1 µM) and the MIC [1] was 10 µg/mL (≈ 21 µM). For the same molecule, the MIC [2] was 100 µg/mL (≈ 210 µM) and the MIC [3] was 100 µg/mL (≈ 210 µM).
Molecule COc1ccc2nc(C)cc(-n3cc(CN4CCN(C(C)=O)CC4)nn3)c2c1 has an MIC (Staphylococcus aureus) of 0.4 µg/mL (≈ 1.05 µM), an MIC (Streptococcus pyogenes) of 0.2 µg/mL (≈ 0.526 µM) and an MIC (Pseudomonas aeruginosa) of 0.2 µg/mL (≈ 0.526 µM). For the same molecule, the MIC (Klebsiella pneumoniae) was 0.1 µg/mL (≈ 0.263 µM), the MIC (Escherichia coli) was 0.1 µg/mL (≈ 0.263 µM) and the MIC [1] was 0.625 µg/mL (≈ 1.64 µM). For the same molecule, the MIC [2] was 10 µg/mL (≈ 26.3 µM), the MIC [3] was 100 µg/mL (≈ 263 µM) and the “inhibition (INH)” value [4] was 95%.
Molecule COc1ccc2nc(C)cc(-n3cc(CNC(C)=O)nn3)c2c1 has an MIC (Staphylococcus aureus) of 0.4 µg/mL (≈ 1.28 µM), an MIC (Streptococcus pyogenes) of 0.2 µg/mL (≈ 0.642 µM) and an MIC (Pseudomonas aeruginosa) of 0.2 µg/mL (≈ 0.642 µM). For the same molecule, the MIC (Klebsiella pneumoniae) was 0.1 µg/mL (≈ 0.321 µM), the MIC (Escherichia coli) was 0.1 µg/mL (≈ 0.321 µM) and the MIC [1] was 0.625 µg/mL (≈ 2.01 µM). For the same molecule, the MIC [2] was 10 µg/mL (≈ 32.1 µM), the MIC [3] was 10 µg/mL (≈ 32.1 µM) and the “inhibition (INH)” value [4] was 95%.
COc1ccc2nc(C)cc(-n3cc(CNS(=O)(=O)c4ccc(F)cc4)nn3)c2c1 was tested, and the MIC (Staphylococcus aureus) was 0.4 µg/mL (≈ 0.936 µM), the MIC (Streptococcus pyogenes) was 0.4 µg/mL (≈ 0.936 µM) and the MIC (Pseudomonas aeruginosa) was 0.8 µg/mL (≈ 1.87 µM). It also gave an MIC (Klebsiella pneumoniae) of 3.12 µg/mL (≈ 7.3 µM), an MIC (Escherichia coli) of 3.12 µg/mL (≈ 7.3 µM) and an MIC [1] of 1 µg/mL (≈ 2.34 µM). For the same molecule, the MIC [2] was 100 µg/mL (≈ 234 µM), the MIC [3] was 100 µg/mL (≈ 234 µM) and the “inhibition (INH)” value [4] was 85%.
With COc1ccc2nc(C)cc(-n3cc(CNC(=O)c4ccc(F)cc4)nn3)c2c1 the MIC (Staphylococcus aureus) was 0.8 µg/mL (≈ 2.04 µM), the MIC (Streptococcus pyogenes) was 0.2 µg/mL (≈ 0.511 µM) and the MIC (Pseudomonas aeruginosa) was 0.2 µg/mL (≈ 0.511 µM). It also gave an MIC (Klebsiella pneumoniae) of 0.2 µg/mL (≈ 0.511 µM), an MIC (Escherichia coli) of 0.2 µg/mL (≈ 0.511 µM) and an MIC [1] of 0.625 µg/mL (≈ 1.6 µM). For the same molecule, the MIC [2] was 10 µg/mL (≈ 25.5 µM), the MIC [3] was 100 µg/mL (≈ 255 µM) and the “inhibition (INH)” value [4] was 90%.
CCc1ccc(S(=O)(=O)NCc2cn(-c3cc(C)nc4ccc(OC)cc34)nn2)cc1 was tested, and the MIC (Staphylococcus aureus) was 6.25 µg/mL (≈ 14.3 µM), the MIC (Streptococcus pyogenes) was 6.25 µg/mL (≈ 14.3 µM) and the MIC (Pseudomonas aeruginosa) was 12.5 µg/mL (≈ 28.6 µM). It also gave an MIC (Klebsiella pneumoniae) of 6.25 µg/mL (≈ 14.3 µM), an MIC (Escherichia coli) of 6.25 µg/mL (≈ 14.3 µM) and an MIC [1] of 100 µg/mL (≈ 229 µM). For the same molecule, the MIC [2] was 100 µg/mL (≈ 229 µM) and the MIC [3] was 100 µg/mL (≈ 229 µM).
COc1ccc2nc(C)cc(-n3cc(CN4CCN(C(=O)c5ccc(F)cc5)CC4)nn3)c2c1 was tested, and the MIC (Staphylococcus aureus) was 0.8 µg/mL (≈ 1.74 µM), the MIC (Streptococcus pyogenes) was 0.4 µg/mL (≈ 0.869 µM) and the MIC (Pseudomonas aeruginosa) was 1.6 µg/mL (≈ 3.47 µM). The MIC (Klebsiella pneumoniae) was 0.8 µg/mL (≈ 1.74 µM), the MIC (Escherichia coli) was 0.8 µg/mL (≈ 1.74 µM) and the MIC [1] was 1 µg/mL (≈ 2.17 µM). For the same molecule, the MIC [2] was 1 µg/mL (≈ 2.17 µM), the MIC [3] was 10 µg/mL (≈ 21.7 µM) and the “inhibition (INH)” value [4] was 90%.
